The target in experiment [1] is T1, Scm-like with four MBT domains protein 1 (Homo sapiens, UniProt Q9UHJ3).
T1 sequence (Q9UHJ3 whole entry): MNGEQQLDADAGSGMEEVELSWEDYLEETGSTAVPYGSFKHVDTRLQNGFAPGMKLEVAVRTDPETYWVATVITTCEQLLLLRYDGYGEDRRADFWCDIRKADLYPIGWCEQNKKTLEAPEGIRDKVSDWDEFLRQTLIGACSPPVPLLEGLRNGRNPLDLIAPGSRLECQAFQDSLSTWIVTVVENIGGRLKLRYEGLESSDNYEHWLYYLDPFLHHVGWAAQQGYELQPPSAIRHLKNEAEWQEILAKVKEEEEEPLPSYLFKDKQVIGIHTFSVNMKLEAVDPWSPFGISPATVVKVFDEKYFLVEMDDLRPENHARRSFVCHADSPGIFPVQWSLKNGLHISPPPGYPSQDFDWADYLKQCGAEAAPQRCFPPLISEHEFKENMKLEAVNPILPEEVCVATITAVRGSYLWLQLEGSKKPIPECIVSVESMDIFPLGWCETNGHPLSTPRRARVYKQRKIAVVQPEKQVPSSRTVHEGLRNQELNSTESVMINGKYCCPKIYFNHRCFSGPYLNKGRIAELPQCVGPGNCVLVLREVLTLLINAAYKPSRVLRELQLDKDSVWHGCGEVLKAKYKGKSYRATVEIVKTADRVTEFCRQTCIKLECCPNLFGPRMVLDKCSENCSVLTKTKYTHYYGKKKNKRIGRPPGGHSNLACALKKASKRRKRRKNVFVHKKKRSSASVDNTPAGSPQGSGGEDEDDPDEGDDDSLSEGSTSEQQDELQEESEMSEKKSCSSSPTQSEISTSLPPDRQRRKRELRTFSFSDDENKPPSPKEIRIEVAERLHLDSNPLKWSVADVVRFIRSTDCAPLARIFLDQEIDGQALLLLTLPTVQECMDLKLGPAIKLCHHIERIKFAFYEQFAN
Description: Inhibition of SFMBT1 (unknown origin) after 30 mins by AlphaScreen assay. Put shortly: (§1)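 AlphaScreen competition with histone peptide. Compounds in 3-fold, 10-point dilutions, top 10 or 30 μM; buffer 20 mM Tris pH 8.0, 25 mM NaCl, 2 mM DTT, 0.05% Tween-20. Protein-peptide mix 30 min RT, then streptavidin donor plus nickel-chelate acceptor beads (GST acceptor beads for GST-tagged PHF23, JARID1A) 30 min RT dark. […] Protein-free His6-biotin peptide counterscreen.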
(In general: Alpha assays give light when donor and acceptor beads are brought close together.)

The target in experiment [2] is T2, Lethal(3)malignant brain tumor-like protein 3 (Homo sapiens, UniProt Q96JM7).
T2 sequence (Q96JM7 whole entry): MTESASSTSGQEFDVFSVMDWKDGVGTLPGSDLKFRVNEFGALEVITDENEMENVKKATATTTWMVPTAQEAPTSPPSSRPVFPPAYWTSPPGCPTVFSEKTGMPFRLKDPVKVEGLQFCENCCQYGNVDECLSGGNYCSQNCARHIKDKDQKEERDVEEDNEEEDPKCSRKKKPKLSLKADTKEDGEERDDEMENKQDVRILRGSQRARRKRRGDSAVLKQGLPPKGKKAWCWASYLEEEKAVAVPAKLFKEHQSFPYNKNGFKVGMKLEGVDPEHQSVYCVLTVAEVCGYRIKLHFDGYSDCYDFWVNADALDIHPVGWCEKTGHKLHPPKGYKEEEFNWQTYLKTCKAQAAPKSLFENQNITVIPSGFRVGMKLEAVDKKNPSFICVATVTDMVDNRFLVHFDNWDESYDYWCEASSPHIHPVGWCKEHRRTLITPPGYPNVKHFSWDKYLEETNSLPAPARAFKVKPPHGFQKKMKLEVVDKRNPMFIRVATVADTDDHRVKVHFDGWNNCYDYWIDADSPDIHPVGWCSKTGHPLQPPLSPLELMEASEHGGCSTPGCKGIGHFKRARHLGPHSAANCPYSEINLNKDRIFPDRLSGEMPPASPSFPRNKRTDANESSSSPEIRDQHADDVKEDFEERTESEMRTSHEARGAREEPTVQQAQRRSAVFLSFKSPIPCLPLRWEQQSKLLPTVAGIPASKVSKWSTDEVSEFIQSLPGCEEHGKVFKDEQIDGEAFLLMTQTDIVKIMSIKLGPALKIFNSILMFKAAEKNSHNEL
Description: Inhibition of L3MBTL3 (unknown origin) after 30 mins by AlphaScreen assay. The method in brief:
(§2)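 AlphaScreen competition with histone peptide. Compounds in 3-fold, 10-point dilutions, top 10 or 30 μM; buffer 20 mM Tris pH 8.0, 25 mM NaCl, 2 mM DTT, 0.05% Tween-20. Protein-peptide mix 30 min RT, then streptavidin donor plus nickel-chelate acceptor beads (GST acceptor beads for GST-tagged PHF23, JARID1A) 30 min RT dark. Protein-free His6-biotin peptide counterscreen.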

Experiment [3] addresses MBT domain-containing protein 1 (Homo sapiens, UniProt Q05BQ5). Description: Inhibition of MBTD1 (unknown origin) after 30 mins by AlphaScreen assay. Put shortly:
as §2

The target in experiment [4] is T3, E3 ubiquitin-protein ligase UHRF1 (Homo sapiens, UniProt Q96T88).
T3 sequence (Q96T88 whole entry): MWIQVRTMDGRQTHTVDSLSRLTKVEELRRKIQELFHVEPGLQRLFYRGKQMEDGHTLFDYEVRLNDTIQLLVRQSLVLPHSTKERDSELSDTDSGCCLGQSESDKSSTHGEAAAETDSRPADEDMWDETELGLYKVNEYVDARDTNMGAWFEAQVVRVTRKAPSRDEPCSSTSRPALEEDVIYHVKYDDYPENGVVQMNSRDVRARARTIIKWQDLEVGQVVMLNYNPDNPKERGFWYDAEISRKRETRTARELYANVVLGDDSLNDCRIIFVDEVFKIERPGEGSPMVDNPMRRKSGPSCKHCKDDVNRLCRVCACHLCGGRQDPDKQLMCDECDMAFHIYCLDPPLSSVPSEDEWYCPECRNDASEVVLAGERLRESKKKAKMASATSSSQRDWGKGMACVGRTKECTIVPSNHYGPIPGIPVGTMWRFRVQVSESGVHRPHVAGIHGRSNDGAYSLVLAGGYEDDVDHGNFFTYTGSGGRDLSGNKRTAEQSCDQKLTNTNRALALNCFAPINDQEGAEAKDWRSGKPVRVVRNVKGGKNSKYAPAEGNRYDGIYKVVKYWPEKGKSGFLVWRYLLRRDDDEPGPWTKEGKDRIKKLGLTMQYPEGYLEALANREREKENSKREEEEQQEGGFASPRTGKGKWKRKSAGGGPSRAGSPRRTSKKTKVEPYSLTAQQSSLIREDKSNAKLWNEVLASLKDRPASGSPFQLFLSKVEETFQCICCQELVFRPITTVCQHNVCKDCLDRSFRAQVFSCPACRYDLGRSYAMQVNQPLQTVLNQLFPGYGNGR
Description: Inhibition of UHRF1 (unknown origin) after 30 mins by AlphaScreen assay. The method in brief:
as §1

MBT domain-containing protein 1, sequence (Q05BQ5 whole entry, the tested form may be a part): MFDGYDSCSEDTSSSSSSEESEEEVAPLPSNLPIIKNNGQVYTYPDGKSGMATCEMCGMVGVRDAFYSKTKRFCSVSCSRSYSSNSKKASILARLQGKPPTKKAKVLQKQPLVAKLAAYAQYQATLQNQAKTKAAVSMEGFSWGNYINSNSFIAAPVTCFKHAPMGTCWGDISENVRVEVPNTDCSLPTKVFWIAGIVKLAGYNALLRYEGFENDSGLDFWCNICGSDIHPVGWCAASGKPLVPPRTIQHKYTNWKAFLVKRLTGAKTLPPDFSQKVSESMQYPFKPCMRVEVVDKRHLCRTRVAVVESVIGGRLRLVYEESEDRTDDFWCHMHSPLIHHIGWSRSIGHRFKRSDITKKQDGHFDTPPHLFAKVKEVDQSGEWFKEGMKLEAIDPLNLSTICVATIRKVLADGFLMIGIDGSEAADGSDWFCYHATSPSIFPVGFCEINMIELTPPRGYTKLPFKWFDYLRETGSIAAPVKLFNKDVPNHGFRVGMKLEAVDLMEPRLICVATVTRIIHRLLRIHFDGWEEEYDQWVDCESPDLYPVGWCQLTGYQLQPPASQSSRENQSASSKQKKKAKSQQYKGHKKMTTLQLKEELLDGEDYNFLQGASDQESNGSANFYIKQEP

For orientation: IC50 means the point on the concentration scale where inhibition reaches its midpoint. Read a high IC50 as weaker potency in that assay. On to `O=C(c1cncc(Br)c1)N1CCC(N2CCCC2)CC1`, for which the half-inhibitory concentration (IC50) in experiment [1] was greater than 10 µM; in experiment [2], 3.1 µM; in experiment [3], greater than 10 µM; in experiment [4], greater than 10 µM.
`O=C(c1ccc(S(=O)(=O)N2CCC(N3CCCC3)CC2)cc1)N1CCC(N2CCCC2)CC1`: the IC50 in experiment [1] is greater than 10 µM; in experiment [2], 0.099 µM; in experiment [3], 5.4 µM; in experiment [4], greater than 10 µM.
For `O=C(c1ccc(C(=O)N2CCC(N3CCCC3)CC2)cc1)N1CCC(C2CCCCC2)CC1`, the half-inhibitory concentration (IC50) in experiment [1] was greater than 10 µM; in experiment [2], 2.4 µM; in experiment [3] it was 8.1 µM; in experiment [4], greater than 10 µM.
Take `O=C(c1ccc(C(=O)N2CCC(N3CCCC3)CC2)c2ccccc12)N1CCC(N2CCCC2)CC1`: the concentration for half-maximal inhibition (IC50) in experiment [1] was greater than 10 µM; in experiment [2] it was 0.072 µM; in experiment [3] it was 5.7 µM; in experiment [4] it was greater than 10 µM.
Consider `O=C(c1ccc(C(=O)N2CCC(N3CCCC3)CC2)c(NCc2ccccc2)c1)N1CCC(N2CCCC2)CC1`, for which the IC50 in experiment [1] is greater than 10 µM; in experiment [2], 0.039 µM; in experiment [3], greater than 10 µM; in experiment [4], greater than 10 µM.
With `CCN1Cc2ccc(NC(=O)c3ccc(C(=O)N4CCC(N5CCCC5)CC4)cc3)cc2C1`, the concentration for half-maximal inhibition (IC50) in experiment [1] was greater than 10 µM; in experiment [2] it was 0.37 µM; in experiment [3], greater than 10 µM; in experiment [4], greater than 10 µM.
`O=C(c1ccc(C(=O)N2CCC(N3CCCC3)CC2)c(Oc2ccccc2)c1)N1CCC(N2CCCC2)CC1`: the IC50 was greater than 10 µM in experiment [1], 0.058 µM in experiment [2], 9.3 µM in experiment [3] and greater than 10 µM in experiment [4].
Consider `Cc1cc(C(=O)N2CCC(N3CCCC3)CC2)c(C)cc1C(=O)N1CCC(N2CCCC2)CC1`, for which the half-maximal inhibitory concentration (IC50) in experiment [1] is greater than 10 µM; in experiment [2], 0.21 µM; in experiment [3], greater than 10 µM; in experiment [4], greater than 10 µM.
On to `CN(C)C1CCN(C(=O)c2ccc(C(=O)N3CCC(N4CCCC4)CC3)cc2)CC1`, for which the IC50 in experiment [1] is greater than 10 µM; in experiment [2], 0.31 µM; in experiment [3] it was greater than 10 µM; in experiment [4], greater than 10 µM.
As for `O=C(c1ccc(C(=O)N2CCC(N3CCCC3)CC2)cc1)N1CCC(N2CCCCC2)CC1`, the IC50 was greater than 10 µM in experiment [1], 0.23 µM in experiment [2], 10 µM in experiment [3] and greater than 10 µM in experiment [4].
For the compound `O=C(c1ccc(C(=O)N2CCC(N3CCCC3)CC2)c([N+](=O)[O-])c1)N1CCC(N2CCCC2)CC1`, the 50% inhibitory concentration (IC50) in experiment [1] was greater than 10 µM; in experiment [2], 0.16 µM; in experiment [3], greater than 10 µM; in experiment [4], greater than 10 µM.
For the compound `O=C(c1ccc(C(=O)N2CCC3(CCNC3)C2)cc1)N1CCC(N2CCCC2)CC1` (stereo not drawn), the IC50 in experiment [1] is greater than 10 µM; in experiment [2] it was 1.8 µM; in experiment [3], greater than 10 µM; in experiment [4], greater than 10 µM.
For `O=C(c1ccc(C(=O)N2CCC(N3CCC3)CC2)cc1)N1CCC(N2CCC2)CC1`, the half-inhibitory concentration (IC50) is greater than 10 µM in experiment [1], 0.4 µM in experiment [2], greater than 10 µM in experiment [3] and greater than 10 µM in experiment [4].
Consider `CCN1Cc2ccc(NC(=O)c3ccc(C(=O)N4CCC(C5CCCN5)CC4)c(Nc4ccccc4)c3)cc2C1` (stereo not drawn), for which the results for the IC50 in experiment [1], in experiment [3] and in experiment [4] were greater than 10 µM, 5.1 µM and greater than 10 µM, respectively.
`C[N+]1(C2CCN(C(=O)c3ccc(C(=O)N4CCC(N5CCCC5)CC4)cc3)CC2)CCCC1`: the IC50 in experiment [1] is greater than 10 µM; in experiment [2], 0.14 µM; in experiment [3] it was greater than 10 µM; in experiment [4], greater than 10 µM.
Turning to `O=C(c1ccc(CN2CCC(N3CCCC3)CC2)cc1)N1CCC(N2CCCC2)CC1`, the IC50 in experiment [1] was greater than 10 µM; in experiment [2], 0.14 µM; in experiment [3], 8.1 µM; in experiment [4], greater than 10 µM.
`O=C(c1ccc(C(=O)N2CCC(N3CCCC3)CC2)c(C(=O)N2CCC(N3CCCC3)CC2)c1)N1CCC(N2CCCC2)CC1`: the IC50 in experiment [1] was greater than 10 µM; in experiment [2], 0.12 µM; in experiment [3], greater than 10 µM; in experiment [4], greater than 10 µM.
Regarding `O=C(c1ccc(C(=O)N2CC(N3CCCC3)C2)cc1)N1CCC(N2CCCC2)CC1`, the 50% inhibitory concentration (IC50) is greater than 10 µM in experiment [1], 0.33 µM in experiment [2], greater than 10 µM in experiment [3] and greater than 10 µM in experiment [4].
As to `O=C(c1ccc(C(=O)N2CCC(N3CCOCC3)CC2)cc1)N1CCC(N2CCCC2)CC1`, the IC50 was greater than 10 µM in experiment [1], 1.5 µM in experiment [2], greater than 10 µM in experiment [3] and greater than 10 µM in experiment [4].
Turning to `O=C(c1ccc(C(=O)N2CCC(N3CCCCC3)CC2)cc1)N1CCC(N2CCCCC2)CC1`, the IC50 in experiment [1] was greater than 10 µM; in experiment [2], greater than 10 µM; in experiment [3], 4.9 µM; in experiment [4], greater than 10 µM.
Consider `O=C(c1ccc(C(=O)N2CCC(N3CCCC3)CC2)s1)N1CCC(N2CCCC2)CC1`, for which the concentration for half-maximal inhibition (IC50) was greater than 10 µM in experiment [1], 0.096 µM in experiment [2], greater than 10 µM in experiment [3] and greater than 10 µM in experiment [4].
Take `O=C(c1ccc(C(=O)N2CCC(N3CCCC3)CC2)c(Cc2ccccc2)c1)N1CCC(N2CCCC2)CC1`: the IC50 in experiment [1] is greater than 10 µM; in experiment [2], 0.048 µM; in experiment [3], 6.8 µM; in experiment [4], greater than 10 µM.
`CCN1Cc2ccc(NC(=O)c3ccc(C(=O)N4CCC(C5CCCN5)CC4)cc3)cc2C1` (stereo not drawn): the IC50 in experiment [1], in experiment [3] and in experiment [4] was greater than 10 µM throughout.
Take `O=C(c1ccc(C(=O)N2CCC(N3CCCC3)CC2)cc1)N1CCC(C2CCCN2)CC1` (stereo not drawn): the IC50 is greater than 10 µM in experiment [1], 0.12 µM in experiment [2] and greater than 10 µM in experiment [4].

(Values after ChEMBL document CHEMBL2424619, “Small-molecule ligands of methyl-lysine binding proteins: optimization of selectivity for L3MBTL3” (J Med Chem, 2013).)
